“Also recorded” adds a separate entry of the source. Ends that are not written are not given here.
Experiments:
EphA4 AP = EphA4 AP (Homo sapiens, UniProt P54764); assay: ELISA inhibition of EphA4 AP binding to immobilized ephrin-A5 Fc; settings: for IC50 value relative to unmodified KYL (in words): KYL alanine scan, ELISA, 0.05 nM EphA4 AP, ephrin-A5 Fc immobilized
Summary of the method: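 Peptides (purity ≥85%) were made as 10 mM DMSO stocks and tested at varied concentrations. Each was incubated for 3 h with 0.05 nM EphA4 AP in protein A wells precoated with 1 µg/ml ephrin-A5 Fc. Bound AP was quantified with p-nitrophenyl phosphate substrate in SEAP buffer, read as absorbance at 405 nm, and inhibition was computed from that signal.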

[1] = Peptide stability in mouse serum; type: in vitro ADME; settings: 37°C, ELISA read-out of residual antagonistic activity
Summary of the method: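 Peptide at 100, 200 or 500 µM (depending on peptide) was held in mouse serum at 37 °C and sampled over time. Samples were diluted 1:20 into protein A wells carrying 1 µg/ml ephrin-A5 Fc, with 0.05 nM EphA4 AP, for 30 min at 4 °C. Bound AP was read as OD405 and normalised: peptide-free serum = 0, unincubated peptide = 1.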

[2] = target: EphA4 ephrin-binding domain (residues 29-209) (human, UniProt P54764-1 29-209); assay: ITC
EphA4 ephrin-binding domain (residues 29-209), sequence (P54764 29-209): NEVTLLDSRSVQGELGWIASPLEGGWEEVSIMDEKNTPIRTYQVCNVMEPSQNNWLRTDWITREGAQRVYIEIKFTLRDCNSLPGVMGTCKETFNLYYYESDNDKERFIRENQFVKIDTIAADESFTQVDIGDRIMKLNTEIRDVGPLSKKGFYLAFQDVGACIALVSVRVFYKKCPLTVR

D33A EphA4 AP mutant = D33A EphA4 AP mutant (Homo sapiens, UniProt P54764, D61A); assay: ELISA binding to immobilized ephrin-A5 Fc
D33A EphA4 AP mutant, sequence (P54764 30-209 D61A): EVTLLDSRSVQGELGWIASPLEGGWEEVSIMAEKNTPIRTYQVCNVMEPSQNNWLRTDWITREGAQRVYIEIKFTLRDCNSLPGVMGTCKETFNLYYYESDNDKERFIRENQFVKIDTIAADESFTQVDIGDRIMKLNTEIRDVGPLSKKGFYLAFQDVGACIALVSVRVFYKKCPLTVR
Summary of the method: (§1)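 Wild-type and mutant human EphA4 ephrin-binding domain–AP fusions were secreted from transfected HEK293T cells into Opti-MEM, and the medium was concentrated about 50-fold. Protein amount was estimated from AP activity. Ephrin-A5 Fc was captured at 0.5 µg/ml on protein A wells (1 h, RT, TBS/0.01% Tween 20), then EphA4 AP was added for 1 h. Bound AP was read with pNPP in SEAP buffer (pH 9.8) at OD405, minus Fc-only wells.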

M136A EphA4 AP mutant = M136A EphA4 AP mutant (Homo sapiens, UniProt P54764, M164A); assay: ELISA binding to immobilized ephrin-A5 Fc
M136A EphA4 AP mutant, sequence (P54764 30-209 M164A): as the sequence (P54764 30-209 D61A) above, with A32D, M135A counted along it
Summary of the method: as §1

M32A EphA4 AP mutant = M32A EphA4 AP mutant (Homo sapiens, UniProt P54764, M60A); assay: ELISA binding to immobilized ephrin-A5 Fc
M32A EphA4 AP mutant, sequence (P54764 30-209 M60A): as the sequence (P54764 30-209 D61A) above, with M31A, A32D counted along it
Summary of the method: as §1

A165S EphA4 AP mutant = A165S EphA4 AP mutant (Homo sapiens, UniProt P54764, A193S); assay: ELISA binding to immobilized ephrin-A5 Fc
A165S EphA4 AP mutant, sequence (P54764 30-209 A193S): as the sequence (P54764 30-209 D61A) above, with A32D, A164S counted along it
Summary of the method: as §1

T41A EphA4 AP mutant = T41A EphA4 AP mutant (Homo sapiens, UniProt P54764, T69A); assay: ELISA binding to immobilized ephrin-A5 Fc
T41A EphA4 AP mutant, sequence (P54764 30-209 T69A): as the sequence (P54764 30-209 D61A) above, with A32D, T40A counted along it
Summary of the method: as §1

Q43A EphA4 AP mutant = Q43A EphA4 AP mutant (Homo sapiens, UniProt P54764, Q71A); assay: ELISA binding to immobilized ephrin-A5 Fc
Q43A EphA4 AP mutant, sequence (P54764 30-209 Q71A): as the sequence (P54764 30-209 D61A) above, with A32D, Q42A counted along it
Summary of the method: as §1

G132V EphA4 AP mutant = G132V EphA4 AP mutant (Homo sapiens, UniProt P54764, G160V); assay: ELISA binding to immobilized ephrin-A5 Fc
G132V EphA4 AP mutant, sequence (P54764 30-209 G160V): as the sequence (P54764 30-209 D61A) above, with A32D, G131V counted along it
Summary of the method: as §1

F126A EphA4 AP mutant = F126A EphA4 AP mutant (Homo sapiens, UniProt P54764, F154A); assay: ELISA binding to immobilized ephrin-A5 Fc
F126A EphA4 AP mutant, sequence (P54764 30-209 F154A): as the sequence (P54764 30-209 D61A) above, with A32D, F125A counted along it
Summary of the method: as §1

V129A EphA4 AP mutant = V129A EphA4 AP mutant (Homo sapiens, UniProt P54764, V157A); assay: ELISA binding to immobilized ephrin-A5 Fc
V129A EphA4 AP mutant, sequence (P54764 30-209 V157A): as the sequence (P54764 30-209 D61A) above, with A32D, V128A counted along it
Summary of the method: as §1

D123A EphA4 AP mutant = D123A EphA4 AP mutant (Homo sapiens, UniProt P54764, D151A); assay: ELISA binding to immobilized ephrin-A5 Fc
D123A EphA4 AP mutant, sequence (P54764 30-209 D151A): as the sequence (P54764 30-209 D61A) above, with A32D, D122A counted along it
Summary of the method: as §1

S30A EphA4 AP mutant = S30A EphA4 AP mutant (Homo sapiens, UniProt P54764, S58A); assay: ELISA binding to immobilized ephrin-A5 Fc
S30A EphA4 AP mutant, sequence (P54764 30-209 S58A): as the sequence (P54764 30-209 D61A) above, with S29A, A32D counted along it
Summary of the method: as §1

I39A EphA4 AP mutant = I39A EphA4 AP mutant (Homo sapiens, UniProt P54764, I67A); assay: ELISA binding to immobilized ephrin-A5 Fc
I39A EphA4 AP mutant, sequence (P54764 30-209 I67A): as the sequence (P54764 30-209 D61A) above, with A32D, I38A counted along it
Summary of the method: as §1

R134A EphA4 AP mutant = R134A EphA4 AP mutant (Homo sapiens, UniProt P54764, R162A); assay: ELISA binding to immobilized ephrin-A5 Fc
R134A EphA4 AP mutant, sequence (P54764 30-209 R162A): as the sequence (P54764 30-209 D61A) above, with A32D, R133A counted along it
Summary of the method: as §1

T76A EphA4 AP mutant = T76A EphA4 AP mutant (Homo sapiens, UniProt P54764, T104A); assay: ELISA binding to immobilized ephrin-A5 Fc
T76A EphA4 AP mutant, sequence (P54764 30-209 T104A): as the sequence (P54764 30-209 D61A) above, with A32D, T75A counted along it
Summary of the method: as §1

I131A EphA4 AP mutant = I131A EphA4 AP mutant (Homo sapiens, UniProt P54764, I159A); assay: ELISA binding to immobilized ephrin-A5 Fc
I131A EphA4 AP mutant, sequence (P54764 30-209 I159A): as the sequence (P54764 30-209 D61A) above, with A32D, I130A counted along it
Summary of the method: as §1

I31A EphA4 AP mutant = I31A EphA4 AP mutant (Homo sapiens, UniProt P54764, I59A); assay: ELISA binding to immobilized ephrin-A5 Fc
I31A EphA4 AP mutant, sequence (P54764 30-209 I59A): as the sequence (P54764 30-209 D61A) above, with I30A, A32D counted along it
Summary of the method: as §1

EphA4 Fc = EphA4 Fc (UniProt Q03137 20-547); assay: ELISA
EphA4 Fc, sequence (Q03137 20-547): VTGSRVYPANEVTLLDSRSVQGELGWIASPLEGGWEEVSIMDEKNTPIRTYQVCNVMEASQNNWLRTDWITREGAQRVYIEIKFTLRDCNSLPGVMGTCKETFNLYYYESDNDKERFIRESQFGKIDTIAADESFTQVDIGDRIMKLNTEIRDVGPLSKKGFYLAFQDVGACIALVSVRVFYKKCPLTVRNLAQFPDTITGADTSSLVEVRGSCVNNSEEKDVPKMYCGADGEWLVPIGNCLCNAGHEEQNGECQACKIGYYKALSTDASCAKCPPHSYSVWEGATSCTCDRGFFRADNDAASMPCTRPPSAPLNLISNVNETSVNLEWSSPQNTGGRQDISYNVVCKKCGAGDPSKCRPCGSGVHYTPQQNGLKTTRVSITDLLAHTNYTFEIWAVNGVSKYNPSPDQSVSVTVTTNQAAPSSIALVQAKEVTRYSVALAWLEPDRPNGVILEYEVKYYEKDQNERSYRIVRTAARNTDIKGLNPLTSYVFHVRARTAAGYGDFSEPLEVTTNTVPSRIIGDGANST

[3] = read-out: inhibition of EphA4 AP binding to ephrin-A5 Fc

EphA4 AP, sequence (P54764 30-209 limits assumed): as the sequence (P54764 30-209 D61A) above, with A32D counted along it

Molecule: KYLPYWPVLASL [KYL-Ala10]
- IC50 value relative to unmodified KYL (in words) (EphA4 AP): comparable to that of unmodified KYL

Molecule: KYLPYWPVLSAL [KYL-Ala11]
- IC50 value relative to unmodified KYL (in words) (EphA4 AP): comparable to that of unmodified KYL

Molecule: VTMEAINLAFPG [VTM]
- inhibition at 25 µM (EphA4 AP; [3]): ~80%
- relative stability in mouse serum (in words) [1]: more stable than KYL and APY

Molecule: KYLPYWPVLSSL [KYL]
- inhibition at 5 µM (EphA4 AP; [3]): ~80%

Molecule: KYLPYWPVLSSL [KYL peptide]
- Kd [2]: 0.85 ± 0.15 µM

B1: ephrin-A5: natural ephrin ligand of EphA4, used as Fc fusion (R&D Systems) (protein)
chain: QDPGSKAVADRYAVYWNSSNPRFQRGDYHIDVCINDYLDVFCPHYEDSVPEDKTERYVLYMVNFDGYSACDHTSKGFKRWECNRPHSPNGPLKFSEKFQLFTPFSLGFEFRPGREYFYISSAIPDNGRRSCLKLKVFVRPTNSCMKTIGVHDRVFDVNDKVENSLEPADDTVHESAEPSRGEN
modifications: left off: Fc, end not stated, kept
- effect of mutation on ephrin-A5 binding (in words) (D33A EphA4 AP mutant): also affect ephrin-A5 binding
- effect of mutation on ephrin-A5 binding (in words) (M136A EphA4 AP mutant): also affect ephrin-A5 binding
- effect of mutation on ephrin-A5 binding (in words) (M32A EphA4 AP mutant): also affect ephrin-A5 binding
- effect of mutation on ephrin-A5 binding (in words) (A165S EphA4 AP mutant): also affect ephrin-A5 binding
- effect of mutation on ephrin-A5 binding (in words) (T41A EphA4 AP mutant): do not substantially affect; also recorded: does not affect ephrin-A5 binding
- effect of mutation on ephrin-A5 binding (in words) (Q43A EphA4 AP mutant): also affect ephrin-A5 binding
- effect of mutation on ephrin-A5 binding (in words) (G132V EphA4 AP mutant): do not substantially affect
- effect of mutation on ephrin-A5 binding (in words) (F126A EphA4 AP mutant): severely impair
- effect of mutation on ephrin-A5 binding (in words) (V129A EphA4 AP mutant): do not substantially affect
- effect of mutation on ephrin-A5 binding (in words) (D123A EphA4 AP mutant): also affect ephrin-A5 binding
- effect of mutation on ephrin-A5 binding (in words) (S30A EphA4 AP mutant): do not substantially affect
- effect of mutation on ephrin-A5 binding (in words) (I39A EphA4 AP mutant): do not substantially affect
- effect of mutation on ephrin-A5 binding (in words) (R134A EphA4 AP mutant): severely impair
- effect of mutation on ephrin-A5 binding (in words) (T76A EphA4 AP mutant): severely impair
- effect of mutation on ephrin-A5 binding (in words) (I131A EphA4 AP mutant): severely impair
- effect of mutation on ephrin-A5 binding (in words) (I31A EphA4 AP mutant): also affect ephrin-A5 binding

Molecule: VTMEAINLAFPG [VTM peptide]
- Kd [2]: 4.7 ± 0.1 µM

Molecule: VTMEAINLAFPA [VTM-Ala12]
- fold reduction of inhibitory potency against unmodified VTM (EphA4 Fc): < 2 fold

Reference: article PMC3677027 (The Biochemical journal, 2012)
